Laboratory results taken from ChEMBL document CHEMBL3297654, “Synthesis, antimicrobial and cytotoxic activities, and structure-activity relationships of gypsogenin derivatives against human cancer cells” (Eur J Med Chem, 2014).
Converted amounts (≈) assume the structure as drawn. The source made the active and inactive calls. The rule behind the calls is not given here.

How the values were obtained:
Bacillus cereus [1] = experiment: Antimicrobial activity against Bacillus cereus ATCC 11778 for 24 hrs by microdillution method; format: functional
Method in brief: (§1)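 Broth microdilution. Compound is dissolved in DMSO (2 mg/mL) and diluted in Mueller Hinton broth as two-fold serial dilutions from 256 to 0.125 µg/mL. Bacteria are pre-grown in nutrient broth at 30 °C, and the final inoculum is about 10^6 cfu/mL. Tests are incubated 37 °C for 24 h. MIC is the lowest concentration giving complete inhibition. Streptomycin is the positive control.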

Bacillus subtilis [2] = experiment: Antimicrobial activity against Bacillus subtilis ATCC 6633 for 24 hrs by microdillution method; format: functional; method in brief: as §1
Bacillus thuringiensis [3] = experiment: Antimicrobial activity against Bacillus thuringiensis for 24 hrs by microdillution method; format: functional; method in brief: as §1
Salmonella typhimurium = experiment: Antimicrobial activity against Salmonella typhimurium ATCC 14028 assessed as zone of inhibition at 30 uL for 24 hrs at 37 degC by disk diffusion test; format: functional, organism-based; settings: Salmonella enterica subsp. enterica serovar Typhimurium
Method in brief: (§2)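 Compound (30 µL of a fresh 1000 µg/mL DMSO stock) goes into a 6 mm well cut in Mueller Hinton agar inoculated with 0.1 mL broth culture adjusted to 0.5 McFarland (about 1×10^8 cells/mL). Plates are incubated 24 h at 37 °C, then zone of inhibition diameter is measured in mm.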

Micrococcus luteus = experiment: Antimicrobial activity against Micrococcus luteus ATCC 9341 assessed as zone of inhibition at 30 uL for 24 hrs at 30 degC by disk diffusion test; format: functional, organism-based
Method in brief: (§3)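 Agar well diffusion on Mueller Hinton agar seeded with 0.1 mL broth culture (18–24 h), adjusted to 0.5 McFarland (about 1×10^8 bacteria or 1×10^6 yeast cells/mL). A 6 mm well is filled with 30 µL of compound from a fresh 1000 µg/mL DMSO stock. Plates are held at 30 °C for 24 h and inhibition zone diameter is read in mm.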

Staphylococcus aureus = experiment: Antimicrobial activity against Staphylococcus aureus ATCC 25923 assessed as zone of inhibition at 30 uL for 24 hrs at 37 degC by disk diffusion test; format: functional, organism-based; method in brief: as §2
[4] = tested on: Staphylococcus epidermidis; experiment: Antimicrobial activity against Staphylococcus epidermidis ATCC 12228 assessed as zone of inhibition at 30 uL for 24 hrs at 37 degC by disk diffusion test; format: functional, organism-based; method in brief: as §2
Klebsiella pneumoniae = experiment: Antimicrobial activity against Klebsiella pneumoniae ATCC 13882 assessed as zone of inhibition at 30 uL for 24 hrs at 37 degC by disk diffusion test; format: functional, organism-based; method in brief: as §2
Pseudomonas aeruginosa = experiment: Antimicrobial activity against Pseudomonas aeruginosa ATCC 35032 assessed as zone of inhibition at 30 uL for 24 hrs at 37 degC by disk diffusion test; format: functional, organism-based; method in brief: as §2
Proteus vulgaris = experiment: Antimicrobial activity against Proteus vulgaris ATCC 33420 assessed as zone of inhibition at 30 uL for 24 hrs at 37 degC by disk diffusion test; format: functional, organism-based; method in brief: as §2
Enterococcus faecalis = experiment: Antimicrobial activity against Enterococcus faecalis ATCC 29212 assessed as zone of inhibition at 30 uL for 24 hrs at 37 degC by disk diffusion test; format: functional, organism-based; method in brief: as §2
Bacillus cereus [5] = experiment: Antimicrobial activity against Bacillus cereus ATCC 11778 assessed as zone of inhibition at 30 uL for 24 hrs at 30 degC by disk diffusion test; format: functional; method in brief: as §3
Bacillus subtilis [6] = experiment: Antimicrobial activity against Bacillus subtilis ATCC 6633 assessed as zone of inhibition at 30 uL for 24 hrs at 30 degC by disk diffusion test; format: functional; method in brief: as §3
Bacillus thuringiensis [7] = experiment: Antimicrobial activity against Bacillus thuringiensis assessed as zone of inhibition at 30 uL for 24 hrs at 30 degC by disk diffusion test; format: functional; method in brief: as §3
Candida albicans = experiment: Antimicrobial activity against Candida albicans ATCC 10231 assessed as zone of inhibition at 30 uL for 24 hrs at 30 degC by disk diffusion test; format: functional, organism-based; method in brief: as §3
Cyberlindnera jadinii = experiment: Antimicrobial activity against Candida utilis ATCC 9950 assessed as zone of inhibition at 30 uL for 24 hrs at 30 degC by disk diffusion test; format: functional, organism-based; method in brief: as §3
Candida tropicalis = experiment: Antimicrobial activity against Candida tropicalis assessed as zone of inhibition at 30 uL for 24 hrs at 30 degC by disk diffusion test; format: functional, organism-based; method in brief: as §3
Nakaseomyces glabratus = experiment: Antimicrobial activity against Candida glabrata assessed as zone of inhibition at 30 uL for 24 hrs at 30 degC by disk diffusion test; format: functional, organism-based; method in brief: as §3
Saccharomyces cerevisiae = experiment: Antimicrobial activity against Saccharomyces cerevisiae ATCC 9763 assessed as zone of inhibition at 30 uL for 24 hrs at 30 degC by disk diffusion test; format: functional, organism-based; method in brief: as §3
HL-60 [8] = experiment: Antiproliferative activity against human HL60 cells after 24 and 72 hrs by MTT assay; format: functional, cell-based
Method in brief: (§4)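 ATCC human cell lines are kept in RPMI, DMEM or McCoy's 5A with 10–15% heat-inactivated FCS at 37 °C and 5% CO2. They are seeded at 1×10^4–1×10^5 cells/mL in 48-well plates and exposed to 0.5, 10, 20 or 40 µM. Viability is read by MTT (590 nm) at 24 and 72 h. Growth is expressed relative to untreated cells and IC50 is fitted, in triplicate.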

HT-29 [9] = experiment: Antiproliferative activity against human HT-29 cells after 24 and 72 hrs by MTT assay; format: functional, cell-based; method in brief: as §4
Caco-2 [10] = experiment: Antiproliferative activity against human Caco2 cells after 24 and 72 hrs by MTT assay; format: functional, cell-based; method in brief: as §4
[11] = Antiproliferative activity against human Saos2 cells after 24 and 72 hrs by MTT assay; format: functional, cell-based; settings: SAOS-2; method in brief: as §4
MCF7 [12] = experiment: Antiproliferative activity against human MCF7 cells after 24 and 72 hrs by MTT assay; format: functional, cell-based; method in brief: as §4
HeLa [13] = experiment: Antiproliferative activity against human HeLa cells after 24 and 72 hrs by MTT assay; format: functional, cell-based; method in brief: as §4
HL-60 [14] = experiment: Induction of apoptosis in human HL60 cells at 20 uM after 48 hrs by Hoechst 33258/propidium iodide staining based phase contrast microscopic analysis; format: functional
Method in brief: (§5)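 Cells in 48-well plates treated with 0.5, 10, 20 or 40 µM for 24 and 48 h. Values are read at 48 h, 20 µM for test agents and 0.5 µM for controls. Staining is Hoechst 33258/propidium iodide double staining with fluorescence microscopy. Blue nuclei are viable or early-to-mid apoptotic, and pink nuclei are late apoptotic or necrotic. Apoptosis and necrosis are scored from chromatin condensation as % of cells. Cells are grown at 37 °C in 5% CO2 in RPMI, DMEM or McCoy's 5A with 10–15% heat-inactivated FCS.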

HT-29 [15] = experiment: Induction of apoptosis in human HT-29 cells at 20 uM after 48 hrs by Hoechst 33258/propidium iodide staining based phase contrast microscopic analysis; format: functional; method in brief: as §5
Caco-2 [16] = experiment: Induction of apoptosis in human Caco2 cells at 20 uM after 48 hrs by Hoechst 33258/propidium iodide staining based phase contrast microscopic analysis; format: functional; method in brief: as §5
SAOS-2 [17] = experiment: Induction of apoptosis in human Saos2 cells at 20 uM after 48 hrs by Hoechst 33258/propidium iodide staining based phase contrast microscopic analysis; format: functional; method in brief: as §5
MCF7 [18] = experiment: Induction of apoptosis in human MCF7 cells at 20 uM after 48 hrs by Hoechst 33258/propidium iodide staining based phase contrast microscopic analysis; format: functional; method in brief: as §5
HeLa [19] = experiment: Induction of apoptosis in human HeLa cells at 20 uM after 48 hrs by Hoechst 33258/propidium iodide staining based phase contrast microscopic analysis; format: functional; method in brief: as §5
HL-60 [20] = experiment: Induction of necrosis in human HL60 cells at 20 uM after 48 hrs by Hoechst 33258/propidium iodide staining based phase contrast microscopic analysis; format: functional; method in brief: as §5
HT-29 [21] = experiment: Induction of necrosis in human HT-29 cells at 20 uM after 48 hrs by Hoechst 33258/propidium iodide staining based phase contrast microscopic analysis; format: functional; method in brief: as §5
Caco-2 [22] = experiment: Induction of necrosis in human Caco2 cells at 20 uM after 48 hrs by Hoechst 33258/propidium iodide staining based phase contrast microscopic analysis; format: functional; method in brief: as §5
SAOS-2 [23] = experiment: Induction of necrosis in human Saos2 cells at 20 uM after 48 hrs by Hoechst 33258/propidium iodide staining based […] microscopic analysis; format: functional; method in brief: as §5
MCF7 [24] = experiment: Induction of necrosis in human MCF7 cells at 20 uM after 48 hrs by Hoechst 33258/propidium iodide staining based phase contrast microscopic analysis; format: functional; method in brief: as §5
HeLa [25] = experiment: Induction of necrosis in human HeLa cells at 20 uM after 48 hrs by Hoechst 33258/propidium iodide staining based phase contrast microscopic analysis; format: functional; method in brief: as §5
Escherichia coli = experiment: Antimicrobial activity against Escherichia coli ATCC 25922 assessed as zone of inhibition at 30 uL for 24 hrs at 37 degC by disk diffusion test; format: functional, organism-based; method in brief: as §2

Row | Structure (SMILES) | MIC (Bacillus thuringiensis [3]) | diameter of the inhibition zone (DIZ) (Salmonella typhimurium) | diameter of the inhibition zone (DIZ) (Micrococcus luteus) | diameter of the inhibition zone (DIZ) (Staphylococcus aureus) | diameter of the inhibition zone (DIZ) [4] | diameter of the inhibition zone (DIZ) (Klebsiella pneumoniae) | diameter of the inhibition zone (DIZ) (Pseudomonas aeruginosa) | diameter of the inhibition zone (DIZ) (Proteus vulgaris) | diameter of the inhibition zone (DIZ) (Enterococcus faecalis) | diameter of the inhibition zone (DIZ) (Bacillus cereus [5]) | diameter of the inhibition zone (DIZ) (Bacillus subtilis [6]) | diameter of the inhibition zone (DIZ) (Bacillus thuringiensis [7]) | diameter of the inhibition zone (DIZ) (Candida albicans) | diameter of the inhibition zone (DIZ) (Cyberlindnera jadinii) | diameter of the inhibition zone (DIZ) (Candida tropicalis) | diameter of the inhibition zone (DIZ) (Nakaseomyces glabratus) | diameter of the inhibition zone (DIZ) (Saccharomyces cerevisiae) | MIC (Bacillus cereus [1]) | MIC (Bacillus subtilis [2]) | IC50 (HL-60 [8]) | other results
1 | CN[C@@H]1[C@H](O[C@H]2[C@H](O[C@H]3[C@H](O)[C@@H](O)[C@H](N=C(N)N)[C@@H](O)[C@@H]3N=C(N)N)O[C@@H](C)[C@]2(O)C=O)O[C@@H](CO)[C@H](O)[C@H]1O [STREPTOMYCIN] | 64 µg/mL (≈ 110 µM) | – | – | – | – | – | – | – | – | – | – | – | – | – | – | – | – | – | – | – | MIC (Bacillus cereus [1]; ATCC 11778, 24 h): 64 µg/mL (≈ 110 µM); MIC (Bacillus subtilis [2]; ATCC 6633, 24 h): 64 µg/mL (≈ 110 µM)
2 | CC1(C)CC[C@]2(C(=O)OCc3ccccc3)CC[C@]3(C)C(=CC[C@@H]4[C@@]5(C)CC[C@H](O)[C@@](C)(/C=N/O)[C@@H]5CC[C@]43C)[C@@H]2C1 | inactive | inactive | inactive | inactive | inactive | inactive | inactive | inactive | inactive | inactive | inactive | inactive | inactive | inactive | inactive | inactive | inactive | inactive | inactive | 10.6 µM | IC50 (HT-29 [9]): 8.01 µM; IC50 (Caco-2 [10]): 16.1 µM; IC50 [11]: 10.3 µM; IC50 (MCF7 [12]): 6.67 µM; IC50 (HeLa [13]): 28.9 µM; Activity (HL-60 [14]): 8%; Activity (HT-29 [15]): 12%; Activity (Caco-2 [16]): 11%; Activity (SAOS-2 [17]): 9%; Activity (MCF7 [18]): 12%; Activity (HeLa [19]): 11%; Activity (HL-60 [20]): 41%; Activity (HT-29 [21]): 29%; Activity (Caco-2 [22]): 32%; Activity (SAOS-2 [23]): 23%; Activity (MCF7 [24]): 54%; Activity (HeLa [25]): 32%; diameter of the inhibition zone (DIZ) (Escherichia coli): inactive
3 | CC1(C)CC[C@]2(C(=O)OCc3ccccc3)CC[C@]3(C)C(=CC[C@@H]4[C@@]5(C)CC[C@H](O)[C@@](C)(/C=N/NC(N)=S)[C@@H]5CC[C@]43C)[C@@H]2C1 | inactive | inactive | inactive | inactive | inactive | inactive | inactive | inactive | inactive | inactive | inactive | inactive | inactive | inactive | inactive | inactive | inactive | inactive | inactive | 6.21 µM | IC50 (HT-29 [9]): 15 µM; IC50 (Caco-2 [10]): 36.5 µM; IC50 [11]: 6.97 µM; IC50 (MCF7 [12]): 6.05 µM; IC50 (HeLa [13]): 23.6 µM; Activity (HL-60 [14]): 2%; Activity (HT-29 [15]): 2%; Activity (Caco-2 [16]): 4%; Activity (SAOS-2 [17]): 5%; Activity (MCF7 [18]): 4%; Activity (HeLa [19]): 5%; Activity (HL-60 [20]): 64%; Activity (HT-29 [21]): 32%; Activity (Caco-2 [22]): 48%; Activity (SAOS-2 [23]): 41%; Activity (MCF7 [24]): 63%; Activity (HeLa [25]): 55%; diameter of the inhibition zone (DIZ) (Escherichia coli): inactive
